Measured values: ChEMBL document CHEMBL2412964, “Discovery of novel tetrahydro-pyrazolo [4,3-c] pyridines for the treatment of neuropathic pain: synthesis and neuropharmacology” (Eur J Med Chem, 2013)

What was measured:
[1] = tested on: Rattus norvegicus; test: Antinociceptive activity in Wistar rat chronic constriction injury model assessed as reversal of mechanical allodynia at 100 mg/kg, ip after 120 mins (reference value: 5.3 +/- 0.5%); type: functional; conditions: route intraperitoneal
[2] = tested on: Rattus norvegicus; test: Antinociceptive activity in Wistar rat partial sciatic nerve ligation model assessed as reversal of tactile allodynia at 100 mg/kg, ip after 30 mins (reference value: 7.7 +/- 0.7%); type: functional; conditions: route intraperitoneal
[3] = tested on: Rattus norvegicus; test: Antinociceptive activity in Wistar rat partial sciatic nerve ligation model assessed as reversal of cold allodynia at 100 mg/kg, ip after 30 mins (reference value: 4.1 +/- 1.0%); type: functional; conditions: route intraperitoneal
[4] = tested on: Rattus norvegicus; test: Antinociceptive activity in ip dosed Wistar rat partial sciatic nerve ligation model assessed as reversal of mechanical allodynia after 30 mins; type: functional; conditions: 0.5 h
Method in brief: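 Wistar rats (200–250 g) with nerve injury, compounds i.p. in 30% v/v PEG 400; dose–response curves in each sensory test (spontaneous pain and cold allodynia as paw withdrawal duration; tactile allodynia and hyperalgesia as withdrawal threshold). ED50 linearly interpolated between doses just above and below 50% response; time of peak effect recorded.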

[5] = biological target: T1, Cannabinoid receptor 2 (Rattus norvegicus, UniProt Q9QZN9); test: Displacement of [3H]CP55940 from CB2 receptor in rat spleen homogenate after 90 mins; type: tissue-based
T1 sequence (Q9QZN9 whole entry): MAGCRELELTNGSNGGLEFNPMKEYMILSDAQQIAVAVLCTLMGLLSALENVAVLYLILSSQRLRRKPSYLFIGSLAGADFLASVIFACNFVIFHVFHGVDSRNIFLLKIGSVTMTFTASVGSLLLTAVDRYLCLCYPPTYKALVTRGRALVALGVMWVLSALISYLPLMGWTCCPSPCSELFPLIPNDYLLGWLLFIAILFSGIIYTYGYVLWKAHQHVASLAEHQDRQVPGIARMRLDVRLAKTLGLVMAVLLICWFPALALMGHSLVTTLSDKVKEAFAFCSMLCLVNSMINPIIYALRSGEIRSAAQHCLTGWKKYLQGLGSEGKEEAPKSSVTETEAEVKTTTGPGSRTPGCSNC
Method in brief: (§1)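 Rat brain (CB1) or spleen (CB2) membranes, homogenized in tris/NaCl/MgCl2 pH 7.4, competed against 0.5 nM [3H]CP55940 in 50 mM Tris-HCl, 2 mM EDTA, 5 mM MgCl2, 0.2 mg/mL BSA, pH 7.4; 90 min incubation. Nonspecific binding with 1 µM WIN (CB1) or 1 µM SR144528 (CB2); triplicates averaged.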

[6] = tested on: Mus musculus; test: Antinociceptive activity in Swiss albino mouse assessed as inhibition of formalin-induced flinching at 100 mg/kg administered 30 mins prior to test measured for 10 to 30 mins relative to control; type: functional
[7] = tested on: Rattus norvegicus; test: Antinociceptive activity in Wistar rat chronic constriction injury model assessed as reversal of cold allodynia at 100 mg/kg, ip after 60 mins (reference value: 6.3 +/- 1.9%); type: functional; conditions: route intraperitoneal
[8] = biological target: Cannabinoid receptor 1 (Rattus norvegicus, UniProt P20272); test: Displacement of [3H]CP55940 from CB1 receptor in rat brain homogenate after 90 mins; type: tissue-based; method in brief: as §1
[9] = tested on: Rattus norvegicus; test: Antinociceptive activity in Wistar rat partial sciatic nerve ligation model assessed as reversal of spontaneous pain response at 100 mg/kg, ip after 60 mins (reference value: 2.9 +/- 0.3%); type: functional; conditions: route intraperitoneal
[10] = tested on: Rattus norvegicus; test: Antinociceptive activity in Wistar rat partial sciatic nerve ligation model assessed as reversal of cold allodynia at 100 mg/kg, ip after 120 mins (reference value: 1.5 +/- 0.5%); type: functional; conditions: route intraperitoneal
[11] = tested on: Rattus norvegicus; test: Antinociceptive activity in Wistar rat partial sciatic nerve ligation model assessed as reversal of mechanical allodynia at 100 mg/kg, ip after 30 mins (reference value: 2.9 +/- 0.3%); type: functional; conditions: route intraperitoneal
[12] = tested on: Rattus norvegicus; test: Antinociceptive activity in Wistar rat chronic constriction injury model assessed as reversal of spontaneous pain response at 100 mg/kg, ip after 30 mins (reference value: 8.9 +/- 4.6%); type: functional; conditions: route intraperitoneal
[13] = tested on: Mus musculus; test: Neurotoxicity in Swiss albino mouse assessed as minimal motor impairment at 300 mg/kg after 0.5 hrs by rotarod test; type: toxicity, organism-based; set-up: dose 300 mg/kg; conditions: in vivo
Method in brief: (§2)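 Swiss albino mice of either sex, 20-25 g, dosed at 30, 100 and 300 mg/kg, three per group. Minimal motor impairment scored by rotarod at 0.5 and 4.0 h after dosing. Reported value is the lowest dose giving impairment in half or more of the mice.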

[14] = tested on: Rattus norvegicus; test: Antinociceptive activity in Wistar rat partial sciatic nerve ligation model assessed as reversal of mechanical allodynia at 100 mg/kg, ip after 60 mins (reference value: 2.8 +/- 0.3%); type: functional; conditions: route intraperitoneal
[15] = tested on: Rattus norvegicus; test: Antinociceptive activity in Wistar rat chronic constriction injury model assessed as reversal of tactile allodynia at 100 mg/kg, ip after 120 mins (reference value: 4.1 +/- 2.1%); type: functional; conditions: route intraperitoneal
[16] = tested on: Rattus norvegicus; test: Antinociceptive activity in Wistar rat chronic constriction injury model assessed as reversal of spontaneous pain response at 100 mg/kg, ip after 120 mins (reference value: 4.5 +/- 0.2%); type: functional; conditions: route intraperitoneal
[17] = species: Rattus norvegicus; test: Neuroprotective activity in Wistar rat chronic constriction injury model assessed as inhibition of nitric oxide production in sciatic nerve after 2 hrs by Griess method relative to control; type: functional
Method in brief: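 Wistar rats of either sex (200-250 g) with chronic constriction of the left sciatic nerve. On day 9 post-injury, compound given i.p. in 30% v/v PEG 400; tissue taken 2 h after dosing. Nitrate reduced to nitrite, nitrite measured colorimetrically with Griess reagent against a standard curve. Results expressed as percentage of vehicle-treated control; n = 4.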

[18] = tested on: Rattus norvegicus; test: Antinociceptive activity in Wistar rat chronic constriction injury model assessed as reversal of mechanical allodynia at 100 mg/kg, ip after 60 mins (reference value: 4.9 +/- 1.0%); type: functional; conditions: route intraperitoneal
[19] = tested on: Rattus norvegicus; test: Antinociceptive activity in Wistar rat chronic constriction injury model assessed as reversal of cold allodynia at 100 mg/kg, ip after 30 mins (reference value: 0.6 +/- 2.7%); type: functional; conditions: route intraperitoneal
[20] = tested on: Mus musculus; test: Neurotoxicity in Swiss albino mouse assessed as minimal motor impairment at 300 mg/kg after 4 hrs by rotarod test; type: toxicity, organism-based; set-up: dose 300 mg/kg; conditions: in vivo; method in brief: as §2
[21] = tested on: Rattus norvegicus; test: Antinociceptive activity in Wistar rat chronic constriction injury model assessed as reversal of spontaneous pain response at 100 mg/kg, ip after 60 mins (reference value: 4.6 +/- 0.6%); type: functional; conditions: route intraperitoneal
[22] = tested on: Mus musculus; test: Antiinflammatory activity in Swiss albino mouse assessed as inhibition of LPS-induced TNFalpha production at 100 mg/kg, ip administered 30 mins prior to LPS-challenge measured after 90 mins by ELISA relative to control; type: functional; conditions: route intraperitoneal
Method in brief: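 Swiss albino mice (20–25 g, either sex) dosed i.p. with 100 mg/kg in 10 mL/kg; LPS 1.0 mg/kg in sterile PBS i.p. given 30 min later. Blood taken 90 min after LPS, plasma TNF measured by ELISA, expressed as % inhibition versus vehicle-treated control; n = 4, one-way ANOVA with Dunnett's test.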

[23] = tested on: Rattus norvegicus; test: Antinociceptive activity in Wistar rat partial sciatic nerve ligation model assessed as reversal of tactile allodynia at 100 mg/kg, ip after 120 mins relative to control; type: functional; conditions: route intraperitoneal
[24] = tested on: Rattus norvegicus; test: Antinociceptive activity in Wistar rat partial sciatic nerve ligation model assessed as reversal of cold allodynia at 100 mg/kg, ip after 60 mins (reference value: 2.5 +/- 0.3%); type: functional; conditions: route intraperitoneal

Cannabinoid receptor 1, sequence (P20272 whole entry): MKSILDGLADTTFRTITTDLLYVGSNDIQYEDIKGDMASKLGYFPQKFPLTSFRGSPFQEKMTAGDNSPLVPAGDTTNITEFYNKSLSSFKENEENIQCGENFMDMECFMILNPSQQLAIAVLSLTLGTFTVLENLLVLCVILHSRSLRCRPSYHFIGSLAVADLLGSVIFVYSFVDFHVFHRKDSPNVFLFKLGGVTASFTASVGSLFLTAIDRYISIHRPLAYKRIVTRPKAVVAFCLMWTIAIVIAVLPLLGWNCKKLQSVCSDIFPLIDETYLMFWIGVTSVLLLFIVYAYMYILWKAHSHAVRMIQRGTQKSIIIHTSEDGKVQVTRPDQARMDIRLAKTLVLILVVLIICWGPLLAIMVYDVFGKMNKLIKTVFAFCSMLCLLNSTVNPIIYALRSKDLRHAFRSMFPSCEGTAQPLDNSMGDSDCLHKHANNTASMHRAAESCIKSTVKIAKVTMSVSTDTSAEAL

For CCN1CCc2c(c(C(C)(C)C)nn2C(=O)Nc2ccc(Br)cc2)C1, which Activity [1] is on record?
The Activity was 65.3%.

What about the Activity [2] of the same compound?
The Activity was 61.6%.

What about the Activity [3] of the same compound?
The Activity was 55.4%.

What about the ED50 [4] of the same compound?
Its ED50 is 29 mg/kg.

And the IC50 [5]?
Its IC50 is > 1000 nM.

What about the inhibition in vivo at 100 mg/kg [6] of the same compound?
The inhibition in vivo at 100 mg/kg was 72.1%.

And the Activity [7]?
The Activity was 65%.

And the IC50 [8]?
Its IC50 is 49.6 nM.

And the Activity [9]?
The Activity was 55.7%.

And the Activity [10]?
The Activity was 48.2%.

What about the Activity [11] of the same compound?
The Activity was 59.8%.

What about the Activity [12] of the same compound?
The Activity was 90.6%.

And the Activity [13]?
The Activity was “Non-toxic”.

What about the Activity [14] of the same compound?
The Activity was 53.6%.

And the Activity [15]?
Its Activity is 50.5%.

And the Activity [16]?
Its Activity is 83.2%.

And the “inhibition (INH)” value [17]?
The value was 47.8%.

What about the Activity [18] of the same compound?
The Activity was 66%.

And the Activity [19]?
Its Activity is 73%.

And the Activity [20]?
The Activity was “Non-toxic”.

What about the Activity [21] of the same compound?
Its Activity is 85.9%.

And the inhibition in vivo at 100 mg/kg [22]?
Its inhibition in vivo at 100 mg/kg is 86.4%.

And the Activity [23]?
The Activity was 44.9%.

What about the Activity [24] of the same compound?
Its Activity is 50.6%.

Which results are given for CCN1CCc2c(c(C(C)(C)C)nn2C(=O)Nc2ccc(C)cc2C)C1?
Activity [1]: 67.5%; Activity [2]: 61.6%; Activity [3]: 62.1%; ED50 [4]: 31.8 mg/kg; IC50 [5]: > 1000 nM; inhibition in vivo at 100 mg/kg [6]: 59.9%; Activity [7]: 50.4%; IC50 [8]: > 1000 nM; Activity [9]: 67.3%; Activity [10]: 38.2%; Activity [11]: 62.3%; Activity [12]: 85.4%; Activity [13]: Non-toxic; Activity [14]: 56.3%; Activity [15]: 58%; Activity [16]: 89.5%; inhibition (INH) [17]: 65.4%; Activity [18]: 80%; Activity [19]: 53.9%; Activity [20]: Non-toxic; Activity [21]: 90.9%; inhibition in vivo at 100 mg/kg [22]: 58.9%; Activity [23]: 88.4%; Activity [24]: 52.7%

With CCN1CCc2c(c(C(C)(C)C)nn2C(=O)Nc2c(C)cccc2C)C1 as the compound, how does the Activity [1] read?
Its Activity is 78.9%.

What about the Activity [2] of the same compound?
The Activity was 89.4%.

And the Activity [3]?
The Activity was 58.3%.

What about the ED50 [4] of the same compound?
Its ED50 is 23.6 mg/kg.

What about the IC50 [5] of the same compound?
The IC50 was > 1000 nM.

What about the inhibition in vivo at 100 mg/kg [6] of the same compound?
The inhibition in vivo at 100 mg/kg was 68%.

What about the Activity [7] of the same compound?
Its Activity is 61.2%.

And the IC50 [8]?
The IC50 was > 1000 nM.

What about the Activity [9] of the same compound?
Its Activity is 78.3%.

And the Activity [10]?
The Activity was 10.4%.

And the Activity [11]?
The Activity was 95.5%.

What about the Activity [12] of the same compound?
Its Activity is 95%.

What about the Activity [13] of the same compound?
Its Activity is “Non-toxic”.

And the Activity [14]?
Its Activity is 57.7%.

What about the Activity [15] of the same compound?
The Activity was 69.7%.

What about the Activity [16] of the same compound?
The Activity was 88.5%.

And the “inhibition (INH)” value [17]?
Its value is 68.7%.

And the Activity [18]?
Its Activity is 84.4%.

What about the Activity [19] of the same compound?
Its Activity is 61.4%.

And the Activity [20]?
Its Activity is “Non-toxic”.

And the Activity [21]?
Its Activity is 90.7%.

And the inhibition in vivo at 100 mg/kg [22]?
The inhibition in vivo at 100 mg/kg was 77.6%.

What about the Activity [23] of the same compound?
The Activity was 46.6%.

And the Activity [24]?
The Activity was 56%.
